Measured values: ChEMBL document CHEMBL1131591, “2-Fluoro-4-pyridinylmethyl analogues of linopirdine as orally active acetylcholine release-enhancing agents with good efficacy and duration of action” (J Med Chem, 1998)
Blank lines part the entries; values can stand above or below the compound they belong to.

How the values were obtained:
[1] = organism: Rattus norvegicus; assay: Compound was tested in vitro for its ability to enhance the K+-stimulated release of [3H]acetylcholine from rat hippocampal slices preloaded with [3H]choline at 10 uM; format: functional, Hippocampus
Procedure, shortened: (§1)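 Superfused rat hippocampal slices preloaded with [3H]choline. Release evoked for 4 min at two points (S1, S2) by raising K+ in the medium to 25 mM. Compound added after S1 and kept in the medium through S2. Enhancement taken as the S2/S1 ratio, expressed as percent of control (control = 100%). EC50 taken as the concentration giving 50% of the compound's peak efficacy. At least three determinations per point.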

[2] = organism: Rattus norvegicus; assay: Compound was tested in vitro for its ability to enhance the K+-stimulated release of [3H]acetylcholine from rat hippocampal slices preloaded with [3H]-Choline.; format: functional; conditions: Hippocampus; procedure, shortened: as §1
[3] = test system: Rattus norvegicus; assay: Compound was tested in vivo for microdialysis ACh release after peroral administration of 10 mg/kg water at the duration of 100 minutes; format: functional; conditions: route oral
Procedure, shortened: (§2)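 Freely moving rats under brain microdialysis. Dialysate injected onto HPLC every 20 min to measure ACh. Compound or vehicle given orally after the fourth 20-min collection, usually 14 collections in total. Vehicle was water or a suspension in […] methocel in water, bead-milled overnight. Peak reported as percent increase over baseline (control = 0). Duration is the number of consecutive minutes at significance.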

[4] = test system: Rattus norvegicus; assay: Compound was tested in vivo for microdialysis ACh release after peroral administration of 5 mg/kg suspended in water; format: functional; conditions: route oral; procedure, shortened: as §2
[5] = test system: Rattus norvegicus; assay: Compound was tested in vivo for microdialysis ACh release after peroral administration of 10 mg/kg methocel; format: functional; conditions: route oral; procedure, shortened: as §2
[6] = test system: Rattus norvegicus; assay: Compound was tested in vivo for microdialysis ACh release after peroral administration of 10 mg/kg suspended in methocel at the duration of 80 minutes; format: functional; conditions: route oral; procedure, shortened: as §2
[7] = test system: Rattus norvegicus; assay: Compound was tested in vivo for microdialysis ACh release after peroral administration of 20 mg/kg methocel at the duration of 140 minutes; format: functional; conditions: route oral; procedure, shortened: as §2
[8] = test system: Rattus norvegicus; assay: Compound was tested in vivo for microdialysis ACh release after peroral administration of 5 mg/kg suspended in water at the duration of 20 minutes; format: functional; conditions: route oral; procedure, shortened: as §2
[9] = organism: Rattus norvegicus; assay: Compound was tested in vitro for its ability to enhance the K+-stimulated release of [3H]acetylcholine from rat hippocampal slices preloaded with [3H]choline at 3 uM; format: functional, Hippocampus; procedure, shortened: as §1
[10] = test system: Rattus norvegicus; assay: Compound was tested in vivo for microdialysis ACh release after peroral administration of 1 mg/kg suspended in methocel at the duration of 120 minutes; format: functional; conditions: route oral; procedure, shortened: as §2
[11] = test system: Rattus norvegicus; assay: Compound was tested in vivo for microdialysis ACh release after peroral administration of 5 mg/kg methocel at the duration of >80 minutes; format: functional; conditions: route oral; procedure, shortened: as §2
[12] = test system: Rattus norvegicus; assay: Compound was tested in vivo for microdialysis ACh release after peroral administration of 0.5 mg/kg suspended in methocel; format: functional; conditions: route oral; procedure, shortened: as §2
[13] = test system: Rattus norvegicus; assay: Compound was tested in vivo for microdialysis ACh release after peroral administration of 1 mg/kg methocel at the duration of >120 minutes; format: functional; conditions: route oral; procedure, shortened: as §2
[14] = test system: Rattus norvegicus; assay: Compound was tested in vivo for microdialysis ACh release after peroral administration of 10 mg/kg water at the duration of >40 minutes; format: functional; conditions: route oral; procedure, shortened: as §2
[15] = organism: Rattus norvegicus; assay: Compound was tested in vitro for its ability to enhance the K+-stimulated release of [3H]acetylcholine from rat hippocampal slices preloaded with [3H]-Choline at 1 uM; format: functional, Hippocampus; procedure, shortened: as §1
[16] = test system: Rattus norvegicus; assay: Compound was tested in vivo for microdialysis ACh release after peroral administration of 5 mg/kg methocel at the duration of 100 minutes; format: functional; conditions: route oral; procedure, shortened: as §2

EC50 [2]: 450 nM
Structure (SMILES): O=C1c2ccccc2C(Cc2ccncc2)(Cc2ccncc2)c2ccccc21
Control [1]: 600%
Increase over control [3]: 127%
Increase over control [4]: 18%

EC50 [2]: 10000 nM
Structure (SMILES): O=C1N(c2ccccc2)c2ccccc2C1(Cc1ccncc1)Cc1ccnc(F)c1 (configuration not stated)
Control [1]: 433%
Increase over control [5]: 27%

EC50 [2]: 410 nM
Structure (SMILES): O=C1c2ccccc2C(Cc2ccncc2)(Cc2ccnc(F)c2)c2ccccc21
Control [15]: 452%
Increase over control [16]: 75%

More lines, now with the values behind:

Structure (SMILES): O=C1N(c2ccccc2)c2ccccc2C1(Cc1ccnc(F)c1)Cc1ccnc(F)c1
Control [1]: 326%
EC50 [2]: 15200 nM
Increase over control [5]: 44%

Structure (SMILES): O=C1N(c2ccccc2)c2ccccc2C1(Cc1ccncc1)Cc1ccncc1 [LINOPIRDINE]
Control [1]: 337%
EC50 [2]: 4500 nM
Increase over control [6]: 65%
Increase over control [7]: 117%
Increase over control [8]: 50%

Structure (SMILES): Fc1cc(CC2(Cc3ccnc(F)c3)c3ccccc3-c3ncccc32)ccn1
Control [9]: 440%
EC50 [2]: 1600 nM
Increase over control [10]: 74%
Increase over control [11]: 201%

Structure (SMILES): O=C1c2ccccc2C(Cc2ccnc(F)c2)(Cc2ccnc(F)c2)c2ccccc21
Control [9]: 413%
EC50 [2]: 830 nM
Increase over control [12]: 40%
Increase over control [13]: 115%

Structure (SMILES): Fc1cc(CC2(Cc3ccncc3)c3ccccc3-c3ncccc32)ccn1 (configuration not stated)
Control [1]: 317%
EC50 [2]: 1080 nM
Increase over control [14]: 52%
Increase over control [4]: 47%

Structure (SMILES): c1ccc2c(c1)-c1ncccc1C2(Cc1ccncc1)Cc1ccncc1
Control [1]: 725%
EC50 [2]: 4120 nM
